How the values were obtained:
[1] = test system: MDA-MB-231S triple-negative breast cancer cell line; assay: MTT antiproliferative assay, MDA-MB-231S; format: cell-based; settings: 48 h, read-out: IC50, antiproliferative effect
Method in brief: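 Antiproliferative test on MDA-MB-231S cells with DMSO as negative (vehicle) control and doxorubicin as positive control. Activity is reported as IC50.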

[2] = TAOC, total antioxidant capacity; settings: read-out: TAOC EC50; concentration that results in an absorbance of 0.500
Method in brief: (§1)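 Cell-free antioxidant assays, with Trolox and ascorbic acid as positive controls. Results are expressed as […] or as Trolox equivalents.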

[3] = ORAC, oxygen radical absorbance capacity; settings: trolox equivalent
Method in brief: as §1

[4] = HORAC, hydroxyl radical absorbance capacity; settings: trolox equivalent
Method in brief: as §1

[5] = test system: RAW 264.7 mouse macrophage cell line; format: cell-based; settings: RAW264.7, 24 h, read-out: NO Production Inhibition (IC50)
Method in brief: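 NO production inhibition is measured in RAW 264.7 macrophages, with dexamethasone as positive control and the value given as IC50.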

COc1cccc2c1C(=O)c1c(O)c3c(c(O)c1C2=O)C[C@@](O)(C(=O)CO)C[C@@H]3O[C@H]1C[C@H](N)[C@H](O)[C@H](C)O1 [doxorubicin]
IC50 [1]: 0.07 ± 0.01 µM

O=C1O[C@H]([C@@H](O)CO)C(O)=C1O [ascorbic acid]
EC50 [2]: 244 µM

Cc1c(C)c2c(c(C)c1O)CCC(C)(C(=O)O)O2 (stereo not drawn) [trolox]
ORAC (TE) [3]: 1 TE
HORAC (TE) [4]: 1 TE
EC50 [2]: 143 µM

C[C@@H]1C[C@H]2[C@@H]3CCC4=CC(=O)C=C[C@]4(C)[C@@]3(F)[C@@H](O)C[C@]2(C)[C@@]1(O)C(=O)CO [dexametasone, Dexamethasone]
IC50 [5]: 16.1 ± 1.02 µM
